# Screens from PubChem BioAssay.
# aSyn UTR inh: MLPCN primary screen, SNCA 5' untranslated region | alpha-synuclein 5'UTR reporter, inhibitor activity | inhibition, % (tested at 7.5 µM) | actives 0.82% (n = 300,000); in the data active means inhibition above about 60%; inconclusive means no clear call, values can overlap the other calls;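 further: H4 neuroglioblastoma cells stably carrying SNCA 5'UTR luciferase fusion; 0% = DMSO wells and 100% = positive control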
# Shn3 inh set2: reduces Shn3 3'UTR luciferase signal in osteoblasts. actives 0.52% (n = 360,000). AID 588674. inhibition, % at 12.5 µM. Clone20 osteoblast Shn3 3'UTR firefly luciferase, 24 h;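 active means mean inhibition of at least 75% with every replicate also reaching 75%; inconclusive means mean inhibition at least 75% but some replicate below; inactive means mean inhibition below 75%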;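 further: 0% = median of neutral control wells and 100% = pilot-screen positive control compound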
# LMP1 NFkB inh: inhibitors of Epstein-Barr LMP1-induced NF-kappaB reporter | LMP1-induced NF-kappaB luciferase reporter cells, luminescence | inhibition, % at 12.5 µM | actives 0.69% (n = 350,000) | AID 504558; in the data active means inhibition above about 41%; inconclusive means no clear call, values can overlap the other calls;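 further: 0% = neutral control wells and 100% = reference inhibitor control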
# FN deposition inh: fibronectin deposition inhibition | AID 743247 | AH1F fibroblasts, Alexa488-fibronectin deposition fluorescence, overnight | inhibition, % at 12.6 µM | actives 0.086% (n = 350,000);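 active means mean inhibition across replicates of 30% or more, regardless of how many single replicates reach that level; inconclusive means mean under 30% yet at least half of replicates reach 30%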;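 further: positive control wells lacked labelled fibronectin entirely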
#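 Assay system: AH1F fibroblast monolayer, labelled fibronectin deposition. Amount: 10000 cells per well. Also added: labelled fibronectin 24 nM. Compound: single-point pinned compound. Incubation: cell attachment 1 h, compound and FN exposure overnight. Detection: fluorescence after three HBSS washes, excitation 485 nm, emission 525 nm. Read-out: inhibition of fibronectin deposition signal.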
# PAX8 reporter: lowers PAX8-driven luciferase in RMG-I cells; RMG-I TPO-luciferase reporter, SteadyGlo, 24 h; inhibition, % at 12.6 µM; actives 1.2% (n = 360,000);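 active means mean replicate inhibition at least 60% with every replicate also reaching 60%; inconclusive means only one of the two criteria is met; inactive means mean below 60% and not all replicates reaching 60%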;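 further: luciferase light reporting Pax8 driven TPO promoter activity; plate controls were median of neutral control wells for no effect and mitoxantrone controls for full effect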
# EWS-Fli block: inhibitors of EWS/Fli oncoprotein transcriptional activity. A673 NR0B1-luciferase reporter, viability-normalised. inhibition, % at 12.6 µM. actives 0.67% (n = 350,000). AID 651661;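 active means mean inhibition of at least 50% after viability correction, with every replicate also passing that limit; inconclusive means mean reaches 50% but only one of two replicates passes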;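 further: firefly luciferase signal divided by Alamar Blue viability fluorescence both relative to DMSO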
# Starred values were filed as active, the others as inactive; ? = inconclusive; · = no result shown; + = active, no number; ! = not confirmed by another sample. Shown are actives, neighbours in structure and some others; about 2.1% of the full set was active somewhere.
SMILES,aSyn UTR inh,Shn3 inh set2,LMP1 NFkB inh,FN deposition inh,PAX8 reporter,EWS-Fli block
COc1ccccc1C#Cc1ccc([C@H]2[C@H](C#N)N(C(=O)C3CC3)[C@H]2CO)cc1,·,·,·,1,91*,18
C[C@@H]1CCCCO[C@H](CN(C)S(=O)(=O)c2ccc(Cl)cc2)[C@H](C)CN([C@H](C)CO)C(=O)c2cc(N(C)C)ccc2O1,·,·,·,·,68*,9
CC(=O)OCC1=C[C@@H]2OC(=O)C3=CO[C@@H](O[C@@H]4O[C@H](CO)[C@@H](O)[C@H](O)[C@H]4O)[C@H]1[C@@H]32,·,-15,-1,11,4,-8
O=C(Nc1cccc(Br)c1)Oc1cccc2cccnc12,·,6,·,-4,11,-8
Nc1nc2ccccc2n1C(=O)c1ccc(F)cc1,0,-22,7,-4,-1,31
CCCNC(=O)N(C)C[C@@H]1Oc2cc(-c3ccccc3F)ccc2S(=O)(=O)N([C@H](C)CO)C[C@@H]1C,·,·,·,-1,-10,1
Cc1ccc(NC(=O)C2CCN(S(=O)(=O)c3ccc4c(c3)NC(=O)C(C)S4)CC2)c(C)c1 (stereo unspecified),33,43,9,-2,9,·
Cc1ccc(-c2nnc(N3CCC(C)CC3)c3ccccc23)cc1,10,20,3,4,12,23
C[C@@H]1CN([C@H](C)CO)C(=O)c2cc(NC(=O)Nc3ccc4c(c3)OCO4)ccc2O[C@@H](C)CCCCO[C@@H]1CN(C)Cc1ccc(C(F)(F)F)cc1,·,·,·,·,66*,0
C[C@@H]1CN([C@H](C)CO)C(=O)Cc2cc(NC(=O)Cc3ccccc3)ccc2O[C@@H]1CN(C)Cc1ccc2c(c1)OCO2,·,·,·,3,24,-7
COc1ccc(NC(=O)N2C[C@@H](O)COC[C@H]3O[C@H](CC(=O)N4CCN(C)CC4)CC[C@@H]32)cc1,·,·,·,4,-12,7
COc1cc(/C=N/NC(=O)c2cccc(S(=O)(=O)N3CCOCC3)c2)cc(OC)c1O,-1,-10,65*,-5,0,-7
CN1C(=O)c2cc(NC(=O)Nc3ccc(F)cc3)ccc2OC[C@H]2O[C@@H](CC(=O)NC3CCC3)CC[C@H]21,·,·,·,-8,62*,-4
O=S1(=O)CC(N2CCCCC2)C(N2CCCCC2)C1 (stereo unspecified),-25,7,51*,·,·,·
Cc1cc(C)c2nc(NNC(=O)c3ccc(S(=O)(=O)N4CC(C)CC(C)C4)cc3)sc2c1 (stereo unspecified),72*,90*,38,21,48,28
CC(=O)/C(=N\Nc1ccccc1Cl)Sc1cccc2cccnc12,13,18,-2,·,·,·
Cc1ccc(S(=O)(=O)Nc2ccc3c(c2)C(=O)N([C@@H](C)CO)C[C@@H](C)[C@@H](CN(C)Cc2ccc(Cl)c(Cl)c2)OCCCC[C@@H](C)O3)cc1,·,·,·,1,96*,-15
C[C@@H]1CCCCO[C@H](CN(C)Cc2ccc(Cl)c(Cl)c2)[C@@H](C)CN([C@@H](C)CO)C(=O)c2cc(NC(=O)c3ccccc3)ccc2O1,·,·,·,-1,82*,16
Cc1ccc(S(=O)(=O)Nc2ccc3c(c2)C(=O)N([C@@H](C)CO)C[C@@H](C)[C@@H](CN(C)S(=O)(=O)c2ccc(C)cc2)OCCCC[C@@H](C)O3)cc1,·,·,·,8,66*,0
COc1cccc(OC)c1C(=O)NNC(=O)c1cccc(COc2ccc3c(c2)CCC3)c1,-91,-39,30,-6,-20,·
CCC/C(=C1/c2ccccc2C(=O)N1c1ccccc1)c1ccc2c(c1)OCCO2,·,-20,-3,4,36,62*
O=C(Nc1cccc(-c2nc3ccccc3o2)c1)c1ccc(N2C(=O)C3C4C=CC(C4)C3C2=O)cc1 (stereo unspecified),88*,26,-34,·,·,·
CC(C)n1c(SCC(=O)N2c3ccccc3Sc3ccccc32)nc2c1c(=O)n(C)c(=O)n2C,?,29,13,13,·,·
COCCOC(=O)c1[nH]c2c(c1C)C(=O)CC(c1ccc(F)cc1)C2 (stereo unspecified),1,41,4,9,37,38
CCCCCCCN1C2=NCCCN2c2ccccc21,8,87*,3,·,6,11
SMILES,aSyn UTR inh,Shn3 inh set2,LMP1 NFkB inh,FN deposition inh,PAX8 reporter,EWS-Fli block
COc1cc(NC(=O)c2cnc(N)s2)cc(C(=O)Nc2cccc(C(F)(F)F)c2)c1,-51,-31,28,19,57,-25
FC(F)(F)c1cc(-c2ccccc2)nc(NCc2cccnc2)n1,9,11,-11,+,·,·
Cc1noc(C)c1NC(=O)Nc1ccc2c(c1)C(=O)N([C@@H](C)CO)C[C@@H](C)[C@H](CN(C)S(=O)(=O)c1cn(C)cn1)OCCCC[C@@H](C)O2,·,·,·,·,1,2
CC(=O)O[C@H]1[C@@H](O)[C@H](O)[C@H](Oc2c(O)c(C)c3c4c2[C@@H](C)CC[C@@H]4[C@@H](C)C[C@H]3C=C(C)C)O[C@H]1C,·,-2,1,8,64*,17
CCCOc1c(OC)cccc1C1CC(=O)Nc2cc3c(cc21)OCO3 (stereo unspecified),-3,30,-6,·,·,·
Cc1c(N/N=C(\C#N)C(=O)c2ccc(Cl)cc2)c(=O)n(-c2ccccc2)n1C,86*,90*,-5,15,64*,·
O=C(Cc1ccc(Cl)cc1Cl)Nc1ccncc1Cl,-3,88*,30,-7,·,11
C[C@@H]1CN([C@@H](C)CO)S(=O)(=O)c2ccc(C#Cc3ccc(F)cc3)cc2O[C@H]1CN(C)S(=O)(=O)c1ccc(F)cc1,·,·,·,15,·,26
Cc1cc(N2CCCC2=O)ccc1S(=O)(=O)Nc1c(C)nn(C)c1C,-3,65,12,5,10,6
O=C(N/N=C/c1ccc(N2CCOCC2)s1)c1ccc(O)cc1,·,-13,-26,·,-23,-20
CC[C@@H]1CCC[C@@H](O)[C@@H](C)C(=O)O[C@H](C)[C@@H](C)C/C=C(C)/C(OC)=C\C(=O)N(C)C([C@@H](C)CC)C(=O)N(C)[C@@H](C(C)C)C(=O)N(C)[C@@H](COC)C(=O)N2CCC[C@H]2C(=O)N(C)[C@@H](C(C)C)C(=O)N2CCC[C@H]2C(=O)O1 (stereo partly specified),·,81,·,3,88*,20
COc1ccc(NS(=O)(=O)c2ccc(N3CCOCC3)c(NC(=O)C(C)C)c2)cc1,-18,66,-3,2,8,0
Cc1cc[n+](CC(=O)c2ccc(NC(=O)c3ccccc3)cc2)c2ccccc12,19,5,-5,-11,80*,22
COc1ccc(Oc2ccc(/C=C/C(=O)c3cccc(OC)c3)cc2[N+](=O)[O-])cc1,-49,-5,-2,3,108*,49
C[C@H](CO)N1C[C@H](C)[C@H](CN(C)S(=O)(=O)c2cccs2)OCCCC[C@H](C)Oc2ccc(NC(=O)NC3CCCCC3)cc2C1=O,·,·,·,·,104*,14
C[C@@H]1CN([C@@H](C)CO)C(=O)c2cc(NC(=O)Cn3cnnn3)ccc2O[C@@H]1CN(C)C(=O)Nc1ccccc1,·,·,·,·,·,-6
CC(C)CC#Cc1ccc2c(c1)O[C@H](CN(C)Cc1ccccn1)[C@H](C)CN([C@@H](C)CO)S2(=O)=O,·,·,·,2,57,18
Clc1ccc2c(c1)C(C1=NCCN1)c1ccccc1CS2 (stereo unspecified),79*,21,26,6,20,·
